Series [1] in a line: Drug metabolism assessed as nitric oxide release in presence of bovine plasma at 200 uM measured after 1 hr by Griess reagent based assay. The settings on record: cattle. The class given is ADME, cell-free, Bos taurus.
Series [2] can be described thus: Stability of the compound under dark condition at 200 uM measured after 24 hrs by HPLC analysis. The series is classed as physicochemical.
Series [3] is described as follows: Stability of the compound in pH 6 phosphate buffer assessed as half life at 200 uM measured after 24 hrs by HPLC analysis. The series is classed as physicochemical. The settings on record: phosphate buffer pH 6, pH 6.
Series [4] in a line: GSH reactivity assessed as reaction rate measured at 1 equiv of GSH upto 24 hrs by HPLC analysis. The series is classed as ADME.
Series [5] in a line: Solubility of compound in water. The series is classed as physicochemical.
Series [6] in a line: Lipo-hydro partition coefficient, logP of compound. The class given is physicochemical. The settings on record: octanol/water.
Series [7] can be described thus: Neuroprotective activity against in OGD/R-induced rat cortical neuron apoptosis assessed as early apoptotic cells pretreated at 1.8 uM for 24 hrs followed by subjected to OGD for 2 hrs measured after 24 hrs under normoxic condition by PI/FITC-H staining based flow cytometry (reference value: 58.46%). The class given is functional, Cortical neurone.
The test system of series [8] is Cortical neurone. Kind of series: Neuroprotective activity against in OGD/R-induced rat cortical neuron cytotoxicity assessed as decrease in cell viability pretreated at 1.8 uM for 24 hrs followed by subjected to OGD for 2 hrs measured after 24 hrs under normoxic condition i n presence of ML385 by MTT assay. The series is classed as functional, tissue-based. Put shortly: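 Cortical neurons were isolated from SD rat cortex by enzymatic digestion, plated on poly-lysine in 10% FBS DMEM, and pretreated 24 h at 1.8 μM in basal medium with 2% B27. OGD was run in glucose/FBS-free DMEM under 1% O₂, followed by 24 h reoxygenation in 10% FBS DMEM. Viability was read by MTT; apoptosis was also assessed. Three independent experiments.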

The test system of series [9] is Cortical neurone. Description: Neuroprotective activity against in OGD/R-induced rat cortical neuron cytotoxicity assessed as activation of NO/cGMP/PKG pathway by measuring increase in cGMP level pretreated at 1.8 uM for 24 hrs followed by subjected to OGD for 2 hrs measured after 24 hrs under normoxic condition by ELISA. The series is classed as functional, tissue-based.

The subject of series [10] is Cortical neurone. Kind of series: Neuroprotective activity against in OGD/R-induced rat cortical neuron cytotoxicity assessed as activation of NO/cGMP/PKG pathway by measuring increase in cGMP level pretreated at 1.8 uM for 24 hrs followed by subjected to OGD for 2 hrs measured after 24 hrs under normoxic condition in presence of NS2028 by ELISA. The class given is functional, tissue-based.

For series [11], the system named is Rattus norvegicus. Description: Neuroprotective activity against middle cerebral artery occlusion-induced ischemia-reperfusion injury Sprague-Dawley rat model assessed as decrease in cerebral edema degree at 95 to 9500 microg/kg, iv pretreated for 2 hrs followed by reperfusion measured after 24 hrs. The series is classed as functional, organism-based. The settings on record: dose 95-9500 µg/kg. Put shortly: (§1)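 Male SD rats (N = 8/group) were dosed iv at 95, 950 or 9500 μg/kg 2 h before 2 h MCAO (nylon suture, chloral hydrate anesthesia), then reperfused. Where used, PTIO 1 mg/kg iv was given 30 min before compound. At 24 h, blinded assessment covered Longa deficit score, TTC-stained 2 mm sections (infarct area/whole area), and edema by wet/dry weight.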

Series [12] relates to Rattus norvegicus. Kind of series: Neuroprotective activity against middle cerebral artery occlusion-induced ischemia-reperfusion injury Sprague-Dawley rat model assessed as decrease in neurologic deficit scores at 95 to 9500 microg/kg, iv pretreated for 2 hrs followed by reperfusion measured after 24 hrs. The series is classed as functional, organism-based. The settings on record: dose 95-9500 µg/kg. Put shortly: as §1

Series [13] deals with Rattus norvegicus. Kind of series: Neuroprotective activity against middle cerebral artery occlusion-induced ischemia-reperfusion injury Sprague-Dawley rat model assessed as decrease in cerebral edema degree at 950 microg/kg, iv pretreated for 2 hrs followed by reperfusion measured after 24 hrs in presence of PTIO. The class given is functional, organism-based. The settings on record: dose 950.0 µg/kg. Put shortly:
as §1

For series [14], the system named is Rattus norvegicus. Description: Neuroprotective activity against middle cerebral artery occlusion-induced ischemia-reperfusion injury Sprague-Dawley rat model assessed as decrease in neurologic deficit scores at 950 microg/kg, iv pretreated for 2 hrs followed by reperfusion measured after 24 hrs in presence of PTIO. The series is classed as functional, organism-based. The settings on record: dose 950.0 µg/kg. In a few lines: as §1

Series [15] can be described thus: Toxicity in Sprague-Dawley rat assessed as effect on blood pressure at 950 microg/kg, iv measured upto 24 hrs. The class given is organism-based. The settings on record: in vivo, 0.95 mg/kg, dose 950 µg/kg. Put shortly: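 Male Sprague-Dawley rats (12 weeks, 200−220 g, SPF housing, free chow and water) received a single iv tail-vein injection of test compound or vehicle control, n = 3 per group, followed by blood pressure measurement.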

In series [16] the test system is Rattus norvegicus. Description: Neuroprotective activity against middle cerebral artery occlusion-induced ischemia-reperfusion injury Sprague-Dawley rat model assessed as decrease in brain infarct volume at 95 to 9500 microg/kg, iv treated immediately reperfusion measured after 24 hrs. The settings on record: dose 95-9500 µg/kg. The series is classed as functional, organism-based. In a few lines: (§2)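 Male SD rats (12 weeks, 200–220 g; N = 8/group) underwent MCAO under […] (350 mg/kg) using a nylon intraluminal suture for 2 h, then reperfusion. Compound (95, 950 or 9500 μg/kg) was given iv immediately after reperfusion; where used, PTIO 1 mg/kg iv was given 30 min before. At 24 h, blinded scoring covered Longa neurological deficit, TTC infarct area/whole area, and edema from wet/dry brain weight (105 °C, 24 h).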

Series [17] concerns Rattus norvegicus. Kind of series: Neuroprotective activity against middle cerebral artery occlusion-induced ischemia-reperfusion injury Sprague-Dawley rat model assessed as decrease in neurologic deficit scores at 95 to 9500 microg/kg, iv treated immediately reperfusion measured after 24 hrs. The series is classed as functional, organism-based. The settings on record: dose 95-9500 µg/kg. In a few lines: as §2

In series [18] the test system is Rattus norvegicus. Description: Neuroprotective activity against middle cerebral artery occlusion-induced ischemia-reperfusion injury Sprague-Dawley rat model assessed as decrease in cerebral edema degree at 95 to 9500 microg/kg, iv treated immediately reperfusion in presence of PTIO measured after 24 hrs. The settings on record: dose 95-9500 µg/kg. The class given is functional, organism-based. In a few lines: as §2

The test system of series [19] is Rattus norvegicus. Kind of series: Neuroprotective activity against middle cerebral artery occlusion-induced ischemia-reperfusion injury Sprague-Dawley rat model assessed as increase in NQO1 expression in cerebral ischemic penumbra at 950 microg/kg, iv treated immediately reperfusion measured after 24 hrs. The class given is functional, organism-based. The settings on record: dose 950.0 µg/kg. In a few lines: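 MCAO rat brain paraffin sections (3 μm) were blocked with 10% goat serum and stained by IHC for NQO-1 and HO-1 (1:200) and phospho-Nrf2 (1:100), with DAB detection and rabbit IgG as negative control. Average optical density of positive cells was scored blinded over five fields per sample.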

Series [20] relates to Rattus norvegicus. Kind of series: Neuroprotective activity against middle cerebral artery occlusion-induced ischemia-reperfusion injury Sprague-Dawley rat model assessed as increase in Ki67+ cells in cerebral ischemic penumbra at 95 to 950 microg/kg, iv treated immediately reperfusion measured after 24 hrs by immunofluoresence assay. The settings on record: dose 95-950 µg/kg. The class given is functional, organism-based.

Series [21] deals with Rattus norvegicus. Kind of series: Neuroprotective activity against middle cerebral artery occlusion-induced ischemia-reperfusion injury Sprague-Dawley rat model assessed as increase in Ki67+ cells in cerebral ischemic penumbra at 95 to 950 microg/kg, iv treated immediately reperfusion measured after 24 hrs in presence of PTIO by immunofluoresence assay. The class given is functional, organism-based. The settings on record: dose 95-950 µg/kg.

Series [22] concerns Rattus norvegicus. Description: Neuroprotective activity against middle cerebral artery occlusion-induced ischemia-reperfusion injury Sprague-Dawley rat model assessed as increase in AuroraB + cells in cerebral ischemic penumbra at 95 to 950 microg/kg, iv treated immediately reperfusion measured after 24 hrs in presence of PTIO by immunofluoresence assay. The series is classed as functional, organism-based. The settings on record: dose 95-950 µg/kg.

Converted amounts (≈) assume the structure as drawn. The source made the active and inactive calls. The rule behind the calls is not given here.

For `O=C(/C(=C/c1ccccc1)C[N+](=O)[O-])c1ccccc1`, the Drug metabolism entry in series [1] is given as “Metabolite_Detected”. Moreover, in series [2], the Stability result is recorded as “Stable”. For the same molecule, in series [3], the half-life at 200 µM was 1.1 h. Moreover, the Activity in [4] was 0.0214 h⁻¹; in series [7], 7.21%; in series [15] it was “Non-Toxic”. The same molecule returned a solubility in series [5] of 33.2 µg/mL (≈ 124 µM). The logP in series [6] amounted to 0.54. The result in [8], in series [9], in series [11], in [12], in series [16] and in [17] was Active. For the same molecule, the result in series [19] and in series [20] was Active. The outcome in [10], in series [13], in [14], in series [18], in series [21] and in series [22] was inactive.
